Results from ChEMBL document CHEMBL4406804, “Discovery of a Potent Steroidal Glucocorticoid Receptor Antagonist with Enhanced Selectivity against the Progesterone and Androgen Receptors (OP-3633)” (J Med Chem, 2019).
Calls of active or inactive are those of the source. The calls are words filed in the database; no cut-off is given here.

Columns and labels:
Format in all cases: cell-based
Glucocorticoid receptor = biological target: T1, Glucocorticoid receptor (Homo sapiens, UniProt P04150); experiment: Antagonist activity at human glucocorticoid receptor expressed in CHO-K1 cells harboring firefly luciferase gene after 20 hrs by One-Glo luciferase reporter gene assay
T1 sequence (P04150 whole entry): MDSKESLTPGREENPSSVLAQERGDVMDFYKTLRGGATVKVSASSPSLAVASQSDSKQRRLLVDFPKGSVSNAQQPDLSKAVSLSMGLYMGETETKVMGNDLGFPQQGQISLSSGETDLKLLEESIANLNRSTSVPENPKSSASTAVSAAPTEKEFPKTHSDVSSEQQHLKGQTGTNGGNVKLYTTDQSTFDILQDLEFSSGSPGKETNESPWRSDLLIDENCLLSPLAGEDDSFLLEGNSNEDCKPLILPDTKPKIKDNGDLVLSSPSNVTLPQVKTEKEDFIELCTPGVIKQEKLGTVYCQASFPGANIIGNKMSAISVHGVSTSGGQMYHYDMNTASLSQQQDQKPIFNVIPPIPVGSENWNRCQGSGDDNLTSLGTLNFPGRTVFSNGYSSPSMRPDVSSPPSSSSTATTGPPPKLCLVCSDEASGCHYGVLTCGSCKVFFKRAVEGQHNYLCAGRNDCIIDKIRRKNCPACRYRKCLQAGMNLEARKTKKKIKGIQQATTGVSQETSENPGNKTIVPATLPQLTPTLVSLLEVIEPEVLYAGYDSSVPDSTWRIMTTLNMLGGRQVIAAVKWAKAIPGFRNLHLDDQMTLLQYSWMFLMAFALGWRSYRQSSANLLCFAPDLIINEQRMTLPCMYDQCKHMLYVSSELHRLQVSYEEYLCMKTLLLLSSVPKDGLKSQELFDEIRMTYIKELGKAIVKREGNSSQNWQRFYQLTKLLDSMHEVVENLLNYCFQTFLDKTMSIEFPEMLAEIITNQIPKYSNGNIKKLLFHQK

Androgen receptor [1] = biological target: T2, Androgen receptor (Homo sapiens, UniProt P10275); experiment: Agonist activity at human androgen receptor in human LNCAP cells harboring firefly luciferase gene after 20 hrs by One-Glo luciferase reporter gene assay relative to mifepristone
T2 sequence (P10275 whole entry): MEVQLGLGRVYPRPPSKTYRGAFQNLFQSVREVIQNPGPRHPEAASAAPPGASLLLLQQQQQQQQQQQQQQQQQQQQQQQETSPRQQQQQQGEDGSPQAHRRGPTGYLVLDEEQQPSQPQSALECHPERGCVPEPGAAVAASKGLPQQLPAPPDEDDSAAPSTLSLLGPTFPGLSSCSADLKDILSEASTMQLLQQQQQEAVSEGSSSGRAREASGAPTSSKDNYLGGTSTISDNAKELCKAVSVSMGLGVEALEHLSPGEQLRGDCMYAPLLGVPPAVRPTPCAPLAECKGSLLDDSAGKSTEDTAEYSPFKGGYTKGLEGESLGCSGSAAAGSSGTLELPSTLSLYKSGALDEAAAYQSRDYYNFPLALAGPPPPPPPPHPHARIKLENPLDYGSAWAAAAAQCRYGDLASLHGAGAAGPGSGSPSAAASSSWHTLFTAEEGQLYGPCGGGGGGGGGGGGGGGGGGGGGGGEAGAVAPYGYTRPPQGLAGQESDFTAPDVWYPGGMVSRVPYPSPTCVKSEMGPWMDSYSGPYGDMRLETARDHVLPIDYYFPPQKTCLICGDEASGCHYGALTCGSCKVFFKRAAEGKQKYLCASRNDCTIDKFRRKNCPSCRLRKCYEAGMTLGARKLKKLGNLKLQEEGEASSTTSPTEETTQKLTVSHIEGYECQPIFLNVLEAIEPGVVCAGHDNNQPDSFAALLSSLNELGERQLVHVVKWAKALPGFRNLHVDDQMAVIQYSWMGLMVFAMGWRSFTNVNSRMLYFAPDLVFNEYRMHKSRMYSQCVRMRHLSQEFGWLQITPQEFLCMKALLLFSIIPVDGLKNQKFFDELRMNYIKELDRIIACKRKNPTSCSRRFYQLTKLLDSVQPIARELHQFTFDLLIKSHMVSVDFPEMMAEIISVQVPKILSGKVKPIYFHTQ
Procedure, shortened: (§1)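 Cell-based luciferase reporter assays for GR, AR and PR, run in agonist and antagonist modes. Potency and Emax are averages of at least two determinations, reported with SD.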

Androgen receptor [2] = biological target: T2, Androgen receptor; experiment: Antagonist activity at human androgen receptor in human LNCAP cells harboring firefly luciferase gene after 20 hrs by One-Glo luciferase reporter gene assay; procedure, shortened: as §1
Androgen receptor [3] = biological target: T2, Androgen receptor; experiment: Agonist activity at human androgen receptor in human LNCAP cells harboring firefly luciferase gene after 20 hrs by One-Glo luciferase reporter gene assay
Progesterone receptor = biological target: T3, Progesterone receptor (Homo sapiens, UniProt P06401); experiment: Antagonist activity at human progesterone receptor expressed in CHO-K1 cells harboring firefly luciferase gene after 20 hrs by One-Glo luciferase reporter gene assay; procedure, shortened: as §1
T3 sequence (P06401 whole entry): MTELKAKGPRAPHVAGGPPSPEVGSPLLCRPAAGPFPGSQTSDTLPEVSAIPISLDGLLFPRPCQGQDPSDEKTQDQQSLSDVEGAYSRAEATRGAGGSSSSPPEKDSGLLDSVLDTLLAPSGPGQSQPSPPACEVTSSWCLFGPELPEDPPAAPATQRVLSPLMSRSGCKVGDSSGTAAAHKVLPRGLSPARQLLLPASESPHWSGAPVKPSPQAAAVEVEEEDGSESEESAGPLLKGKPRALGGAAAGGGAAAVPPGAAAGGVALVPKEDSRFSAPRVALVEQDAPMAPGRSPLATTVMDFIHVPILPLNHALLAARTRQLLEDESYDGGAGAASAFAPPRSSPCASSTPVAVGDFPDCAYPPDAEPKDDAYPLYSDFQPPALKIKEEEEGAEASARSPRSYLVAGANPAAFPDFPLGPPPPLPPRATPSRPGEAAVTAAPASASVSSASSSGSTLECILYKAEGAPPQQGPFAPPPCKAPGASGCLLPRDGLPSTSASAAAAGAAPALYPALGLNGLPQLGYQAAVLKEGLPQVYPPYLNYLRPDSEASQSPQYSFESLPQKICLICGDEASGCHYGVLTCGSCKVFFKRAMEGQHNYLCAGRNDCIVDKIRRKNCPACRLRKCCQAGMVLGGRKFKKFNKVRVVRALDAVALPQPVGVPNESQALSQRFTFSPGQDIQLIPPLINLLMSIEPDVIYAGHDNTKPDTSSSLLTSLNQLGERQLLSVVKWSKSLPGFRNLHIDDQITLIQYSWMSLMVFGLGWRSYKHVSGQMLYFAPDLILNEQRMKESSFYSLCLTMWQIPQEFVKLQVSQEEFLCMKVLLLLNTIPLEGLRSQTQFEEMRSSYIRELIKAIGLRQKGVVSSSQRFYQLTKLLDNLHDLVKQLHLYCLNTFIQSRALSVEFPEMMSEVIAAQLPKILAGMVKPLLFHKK

[4] = biological target: T4, Progesterone receptor (Homo sapiens) (UniProt P06401); experiment: Agonist activity at human progesterone receptor expressed in CHO-K1 cells harboring firefly luciferase gene after 20 hrs by One-Glo luciferase reporter gene assay; procedure, shortened: as §1
T4 sequence (whole entry): T3 sequence (P06401 whole entry)

Homo sapiens = species: Homo sapiens; experiment: Selectivity ratio, ratio of IC50 for human androgen receptor in human LNCAP cells to IC50 for human glucocorticoid receptor expressed in CHO-K1 cells harboring firefly luciferase gene
[5] = biological target: T5, Glucocorticoid receptor (Homo sapiens) (UniProt P04150); experiment: Antagonist activity at human glucocorticoid receptor expressed in CHO-K1 cells harboring firefly luciferase gene assessed as inhibition of glucocorticoid receptor activity at 0.01 to 10000 nM after 20 hrs by One-Glo luciferase reporter gene assay relative to mifepristone; parameters: scale not given: the % may be the effect or the level left; procedure, shortened: as §1
T5 sequence (whole entry): T1 sequence (P04150 whole entry)

| Structure (SMILES) | IC50 (Glucocorticoid receptor) [nM] | Emax at 20 h (Androgen receptor [1]) [%] | IC50 (Androgen receptor [2]) [nM] | EC50 (Androgen receptor [3]) [nM] | IC50 (Progesterone receptor) [nM] | agonist activity [4] | Ratio (Homo sapiens) | Activity [5] [%] |
| --- | --- | --- | --- | --- | --- | --- | --- | --- |
| CC#C[C@]1(O)CC[C@H]2[C@@H]3CCC4=CC(=O)CC[C@]4(C)[C@H]3[C@@H](c3ccc(N(C)C(C)C)cc3)C[C@@]21C | 20.6 | 55.9 | 2250 | 1140 | 527 | inactive | – | – |
| CCC(C)(C)C#C[C@]1(O)CC[C@H]2[C@@H]3CCC4=CC(=O)CC[C@@H]4[C@H]3[C@@H](c3ccc(N(C)C)cc3)C[C@@]21C | 12.7 | 7.3 | 175 | > 2500 | 21.1 | inactive | 10 to 30 | – |
| CC(C)C#C[C@]1(O)CC[C@H]2[C@@H]3CCC4=CC(=O)CC[C@]4(C)[C@H]3[C@@H](c3ccc(N(C)C)cc3)C[C@@]21C | 62 | 8.3 | > 5000 | > 2500 | 2080 | inactive | – | – |
| CN(C)c1ccc([C@H]2C[C@@]3(C)[C@@H](CC[C@@]3(O)C#CC(F)(F)F)[C@@H]3CCC4=CC(=O)CC[C@]4(C)[C@H]32)cc1 | 47.2 | 7.3 | 642 | > 2500 | 910 | inactive | – | – |
| CCC#C[C@]1(O)CC[C@H]2[C@@H]3CCC4=CC(=O)CC[C@]4(C)[C@H]3[C@@H](c3ccc(N(C)C)cc3)C[C@@]21C | 73.7 | 13.2 | 2960 | > 2500 | 1550 | inactive | – | – |
| CC#C[C@]1(O)CC[C@H]2[C@@H]3CCC4=CC(=O)CC[C@]4(C)[C@H]3[C@@H](c3ccc(N(C)CCOC)cc3)C[C@@]21C | 52.1 | 20 | 1300 | > 2500 | 1640 | inactive | – | – |
| CC(C)(C)C#C[C@]1(O)CC[C@H]2[C@@H]3CCC4=CC(=O)CC[C@@H]4[C@H]3[C@@H](c3ccc(N4CCOCC4)cc3)C[C@@]21C | 10.3 | 5.1 | 208 | > 2500 | 4.8 | inactive | 10 to 30 | 100 |
| CCN(CC)c1ccc([C@H]2C[C@@]3(C)[C@@H](CC[C@@]3(O)C#CC(C)(C)C)[C@@H]3CCC4=CC(=O)CC[C@@H]4[C@H]32)cc1 | 13.9 | 9.4 | 263 | > 2500 | 6 | inactive | 10 to 30 | – |
| CC#C[C@]1(O)CC[C@H]2[C@@H]3CCC4=CC(=O)CC[C@]4(C)[C@H]3[C@@H](c3ccc(-n4cccc4)cc3)C[C@@]21C | 52.2 | 16.5 | 354 | > 2500 | 523 | inactive | – | – |
| CN(C)c1ccc([C@H]2C[C@@]3(C)[C@@H](CC[C@@]3(O)C#CC(C)(C)C)[C@@H]3CCC4=CC(=O)CC[C@@H]4[C@H]32)cc1 | – | – | 165 | – | 3.4 | inactive | 10 to 30 | 100 |
| CC#C[C@]1(O)CC[C@H]2[C@@H]3CCC4=CC(=O)CC[C@]4(C)[C@H]3[C@@H](c3ccc(OC)cc3)C[C@@]21C | 58.3 | 14.1 | 561 | > 2500 | 1690 | inactive | – | – |
| COCC#C[C@]1(O)CC[C@H]2[C@@H]3CCC4=CC(=O)CC[C@]4(C)[C@H]3[C@@H](c3ccc(N(C)C)cc3)C[C@@]21C | 116 | 17.5 | > 5000 | > 2500 | 4240 | inactive | – | – |
| CC#C[C@]1(O)CC[C@H]2[C@@H]3CCC4=CC(=O)CC[C@]4(C)[C@H]3[C@@H](c3ccc(N4CCCC4)cc3)C[C@@]21C | 57.9 | 10.6 | 3150 | > 2500 | 4070 | inactive | – | – |
| CN1CCN(c2ccc([C@H]3C[C@@]4(C)[C@@H](CC[C@@]4(O)C#CC(C)(C)C)[C@@H]4CCC5=CC(=O)CC[C@@H]5[C@H]43)cc2)CC1 | 35.8 | 7.9 | 1010 | > 2500 | 25.4 | inactive | 10 to 30 | – |
| CC#C[C@]1(O)CC[C@H]2[C@@H]3CCC4=CC(=O)CC[C@]4(C)[C@H]3[C@@H](OCc3ccc(Cl)cc3)C[C@@]21C | 17.6 | 47.8 | 85 | 1890 | 8.2 | inactive | – | – |
